Test results as given in PMC6720533 (Biomolecules & Therapeutics, 2019).

Experiments:
Plk3 = Plk3 (Homo sapiens, UniProt Q9H4B4); experiment: Kinase activity screening; assay type: biochemical; settings: FX-9 at 2.5 μM, ATP at Km (70 μM)
Summary of the method: (§1)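 Radiometric kinase-panel screen of 58 human kinases, measuring substrate phosphorylation. […] Activity is given as % of the mean positive-control kinase activity (100%). Below 30% counts as a strong hit, 30–70% as a partial hit, and above 70% as no hit.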

mTOR = mTOR (Homo sapiens, UniProt P42345); experiment: Kinase activity screening; assay type: biochemical; settings: FX-9 at 2.5 μM, ATP at Km (70 μM)
Summary of the method: as §1

CDK1/cyclinB = CDK1/cyclinB (Homo sapiens, UniProt P06493); experiment: Kinase activity screening; assay type: biochemical; settings: FX-9 at 2.5 μM, ATP at Km (45 μM)
Summary of the method: (§2)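 Radiometric substrate-phosphorylation screen covering a panel of 58 human kinases run by a contract service. […] Activity is given as a percentage of mean activity in positive control samples (100%). Values <30% were scored strong hits, 30–70% partial hits and >70% no hit.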

SEM cells = experiment: Proliferation, viable cell count by trypan blue exclusion; assay type: cell-based, human; settings: 72 h
Summary of the method: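 Human B-ALL (SEM, RS4;11) and T-ALL (Jurkat, CEM) lines were grown with 10% heat-inactivated FBS and penicillin/streptomycin at 37°C, 5% CO2. Cells took test compound at 0.1–5.0 μM (methods: 0.5–5.0 μM) or DMSO for up to 72 h. Viable cells were counted by trypan blue exclusion and expressed relative to control (100%). IC50 came from three separate experiments, each in triplicate.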

CDK9/cyclin T1 = CDK9/cyclin T1 (Homo sapiens, UniProt P50750); experiment: Kinase activity screening; assay type: biochemical; settings: FX-9 at 2.5 μM, ATP at Km (45 μM)
CDK9/cyclin T1, sequence (P50750 whole entry): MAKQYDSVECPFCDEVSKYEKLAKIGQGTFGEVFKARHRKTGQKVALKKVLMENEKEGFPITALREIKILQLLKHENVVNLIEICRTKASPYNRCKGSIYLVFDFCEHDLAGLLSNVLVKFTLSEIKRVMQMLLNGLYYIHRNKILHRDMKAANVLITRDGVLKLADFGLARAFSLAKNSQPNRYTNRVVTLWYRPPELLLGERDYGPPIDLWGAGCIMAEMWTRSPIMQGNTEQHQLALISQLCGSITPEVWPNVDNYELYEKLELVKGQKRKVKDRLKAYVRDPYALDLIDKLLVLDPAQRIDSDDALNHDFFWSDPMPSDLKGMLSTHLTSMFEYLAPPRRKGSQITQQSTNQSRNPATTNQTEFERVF
CDK9/cyclin T1, sequence (O60563 whole entry partner): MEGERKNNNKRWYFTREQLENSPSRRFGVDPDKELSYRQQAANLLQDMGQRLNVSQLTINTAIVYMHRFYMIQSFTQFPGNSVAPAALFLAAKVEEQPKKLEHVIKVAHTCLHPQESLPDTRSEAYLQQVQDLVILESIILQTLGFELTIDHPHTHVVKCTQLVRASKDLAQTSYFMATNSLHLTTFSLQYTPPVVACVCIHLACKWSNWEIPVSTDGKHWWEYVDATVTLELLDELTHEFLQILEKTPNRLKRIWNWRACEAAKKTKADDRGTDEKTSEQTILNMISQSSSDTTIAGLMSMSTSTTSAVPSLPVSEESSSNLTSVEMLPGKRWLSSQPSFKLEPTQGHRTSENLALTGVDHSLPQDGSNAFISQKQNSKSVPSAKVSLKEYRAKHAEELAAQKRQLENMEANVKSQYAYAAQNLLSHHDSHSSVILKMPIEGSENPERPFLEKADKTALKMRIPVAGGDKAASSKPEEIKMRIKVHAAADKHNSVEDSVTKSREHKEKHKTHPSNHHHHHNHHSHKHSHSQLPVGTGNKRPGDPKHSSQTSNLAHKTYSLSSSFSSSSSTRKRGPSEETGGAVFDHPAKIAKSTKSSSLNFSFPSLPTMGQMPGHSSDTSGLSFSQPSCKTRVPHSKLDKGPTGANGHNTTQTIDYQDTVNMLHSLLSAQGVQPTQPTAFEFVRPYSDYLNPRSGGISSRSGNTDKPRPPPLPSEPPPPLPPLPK
Summary of the method: as §2

PKBα = PKBα (Homo sapiens, UniProt P31749); experiment: Kinase activity screening; assay type: biochemical; settings: FX-9 at 2.5 μM, ATP at Km (155 μM)
Summary of the method: as §2

pERK = experiment: Western blot, RS4; assay type: cell-based, human; settings: RS4;11, 2.5 μM or 5.0 μM, 48 h
Summary of the method: (§3)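 SEM or RS4;11 cells took DMSO, 2.5 or 5.0 μM test compound for 48 h. Cells (1–5×10^6) were lysed in RIPA buffer with sonication, run on SDS gels, blotted to PVDF and imaged by near-infrared fluorescence. Bands were normalised to GAPDH, and the phospho/total protein ratio was set relative to DMSO control (=1).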

Mnk2 = Mnk2 (Homo sapiens, UniProt Q9HBH9); experiment: Kinase activity screening; assay type: biochemical; settings: FX-9 at 2.5 μM, ATP at Km (120 μM)
Summary of the method: as §2

recombinant human CK2α1 = recombinant human CK2α1 (Homo sapiens, UniProt P68400); experiment: CK2 kinase activity assay; assay type: biochemical; settings: 60 min
recombinant human CK2α1, sequence (P68400 whole entry): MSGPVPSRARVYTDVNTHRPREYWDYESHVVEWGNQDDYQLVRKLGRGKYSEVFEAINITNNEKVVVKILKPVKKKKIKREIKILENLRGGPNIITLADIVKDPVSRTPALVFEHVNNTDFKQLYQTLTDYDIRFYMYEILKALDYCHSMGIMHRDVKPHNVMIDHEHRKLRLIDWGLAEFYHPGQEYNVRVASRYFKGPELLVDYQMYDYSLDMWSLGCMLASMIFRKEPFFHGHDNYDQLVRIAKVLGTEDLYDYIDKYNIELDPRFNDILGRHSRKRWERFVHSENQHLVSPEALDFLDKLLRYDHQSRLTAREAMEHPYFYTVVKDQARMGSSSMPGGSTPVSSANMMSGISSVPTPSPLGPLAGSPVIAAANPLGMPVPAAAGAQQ
Summary of the method: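 Recombinant human CK2α1 (50 ng) was incubated with 2.5 μg CK2α1 substrate, 10 μM ATP, and test compound, reference inhibitor or DMSO for 60 min at room temperature. ADP-Glo reagent stopped the reaction and depleted remaining ATP. Detection reagent then converted ADP to ATP for luciferase/luciferin luminescence, which tracks the ADP formed as the measure of kinase activity.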

KDR = KDR (Homo sapiens, UniProt P35968); experiment: Kinase activity screening; assay type: biochemical; settings: FX-9 at 2.5 μM, ATP at Km (90 μM)
KDR, sequence (P35968 20-1356): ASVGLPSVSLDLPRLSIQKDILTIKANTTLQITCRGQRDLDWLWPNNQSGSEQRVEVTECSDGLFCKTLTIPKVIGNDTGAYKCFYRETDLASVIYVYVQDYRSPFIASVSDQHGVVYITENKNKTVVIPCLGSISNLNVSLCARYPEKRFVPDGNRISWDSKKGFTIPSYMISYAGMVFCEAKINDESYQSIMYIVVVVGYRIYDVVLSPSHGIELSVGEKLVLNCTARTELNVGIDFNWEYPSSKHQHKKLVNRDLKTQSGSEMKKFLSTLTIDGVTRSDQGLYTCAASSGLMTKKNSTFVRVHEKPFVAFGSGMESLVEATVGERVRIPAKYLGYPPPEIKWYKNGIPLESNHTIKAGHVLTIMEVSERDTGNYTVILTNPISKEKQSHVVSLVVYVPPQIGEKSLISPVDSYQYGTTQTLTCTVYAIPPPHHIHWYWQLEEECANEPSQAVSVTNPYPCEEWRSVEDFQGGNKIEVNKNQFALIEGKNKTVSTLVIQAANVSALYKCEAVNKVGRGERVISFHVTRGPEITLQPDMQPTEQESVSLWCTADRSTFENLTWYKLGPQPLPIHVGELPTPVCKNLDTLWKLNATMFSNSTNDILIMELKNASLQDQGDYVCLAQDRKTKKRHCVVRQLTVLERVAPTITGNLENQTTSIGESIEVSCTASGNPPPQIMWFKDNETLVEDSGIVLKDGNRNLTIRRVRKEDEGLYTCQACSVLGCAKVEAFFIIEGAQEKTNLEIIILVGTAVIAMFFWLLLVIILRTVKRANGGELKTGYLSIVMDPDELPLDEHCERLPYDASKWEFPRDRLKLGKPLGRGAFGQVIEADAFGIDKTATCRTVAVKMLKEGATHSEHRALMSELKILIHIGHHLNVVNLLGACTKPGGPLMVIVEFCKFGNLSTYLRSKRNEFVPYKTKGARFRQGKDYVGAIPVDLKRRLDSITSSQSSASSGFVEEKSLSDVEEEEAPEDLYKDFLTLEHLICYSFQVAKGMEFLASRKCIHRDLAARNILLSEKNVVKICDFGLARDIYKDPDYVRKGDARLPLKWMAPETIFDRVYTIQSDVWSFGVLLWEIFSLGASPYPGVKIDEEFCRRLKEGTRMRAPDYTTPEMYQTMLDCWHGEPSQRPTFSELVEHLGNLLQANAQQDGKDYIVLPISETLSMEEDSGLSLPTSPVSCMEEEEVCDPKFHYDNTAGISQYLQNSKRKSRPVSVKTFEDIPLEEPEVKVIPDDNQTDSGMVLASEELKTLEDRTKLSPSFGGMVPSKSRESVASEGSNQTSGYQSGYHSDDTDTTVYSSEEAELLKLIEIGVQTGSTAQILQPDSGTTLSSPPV
Summary of the method: as §2

eEF-2K = eEF-2K (Homo sapiens, UniProt O00418); experiment: Kinase activity screening; assay type: biochemical; settings: FX-9 at 2.5 μM, ATP at Km (15 μM)
eEF-2K, sequence (O00418 whole entry): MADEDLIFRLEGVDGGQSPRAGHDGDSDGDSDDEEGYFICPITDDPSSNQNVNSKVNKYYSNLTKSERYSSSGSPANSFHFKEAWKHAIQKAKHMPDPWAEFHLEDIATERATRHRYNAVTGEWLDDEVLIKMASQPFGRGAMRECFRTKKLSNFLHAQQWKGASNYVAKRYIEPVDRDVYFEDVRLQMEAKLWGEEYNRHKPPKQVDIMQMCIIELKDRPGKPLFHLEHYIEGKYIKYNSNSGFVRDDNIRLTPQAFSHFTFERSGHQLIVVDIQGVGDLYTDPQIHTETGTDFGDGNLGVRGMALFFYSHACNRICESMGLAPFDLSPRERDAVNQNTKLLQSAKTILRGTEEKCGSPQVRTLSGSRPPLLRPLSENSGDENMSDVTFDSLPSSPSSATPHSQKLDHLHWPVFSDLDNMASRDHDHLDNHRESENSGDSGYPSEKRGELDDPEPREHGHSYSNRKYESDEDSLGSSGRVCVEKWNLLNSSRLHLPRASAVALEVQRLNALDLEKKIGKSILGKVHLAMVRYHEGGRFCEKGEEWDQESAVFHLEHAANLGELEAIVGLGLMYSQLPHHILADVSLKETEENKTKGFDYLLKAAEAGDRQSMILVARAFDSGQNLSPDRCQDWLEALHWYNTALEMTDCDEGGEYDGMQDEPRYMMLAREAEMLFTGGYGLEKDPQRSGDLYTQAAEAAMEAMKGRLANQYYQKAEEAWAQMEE
Summary of the method: as §1

EphB4 = EphB4 (Homo sapiens, UniProt P54760); experiment: Kinase activity screening; assay type: biochemical; settings: FX-9 at 2.5 μM, ATP at Km (10 μM)
Summary of the method: as §2

Rse = Rse (Homo sapiens, UniProt Q06418); experiment: Kinase activity screening; assay type: biochemical; settings: FX-9 at 2.5 μM, ATP at Km (45 μM)
Summary of the method: as §1

PDGFRβ = PDGFRβ (Homo sapiens, UniProt P09619); experiment: Kinase activity screening; assay type: biochemical; settings: FX-9 at 2.5 μM, ATP at Km (200 μM)
Summary of the method: as §2

CEM cells = experiment: Cell morphology, May Grünwald Giemsa staining; assay type: cell-based, human; settings: 2.5 μM, 48 h
CDK7/cyclinH/MAT1 = CDK7/cyclinH/MAT1 (Homo sapiens, UniProt P50613); experiment: Kinase activity screening; assay type: biochemical; settings: FX-9 at 2.5 μM, ATP at Km (90 μM)
Summary of the method: as §2

RS4;11 cells = experiment: Cell morphology, May Grünwald Giemsa staining; assay type: cell-based, human; settings: 48 h
pSTAT3 = experiment: Western blot, SEM cells; assay type: cell-based, human; settings: 2.5 μM or 5.0 μM, 48 h
Summary of the method: as §3

EGFR = EGFR (Homo sapiens, UniProt P00533); experiment: Kinase activity screening; assay type: biochemical; settings: FX-9 at 2.5 μM, ATP at Km (10 μM)
EGFR, sequence (P00533 25-1210): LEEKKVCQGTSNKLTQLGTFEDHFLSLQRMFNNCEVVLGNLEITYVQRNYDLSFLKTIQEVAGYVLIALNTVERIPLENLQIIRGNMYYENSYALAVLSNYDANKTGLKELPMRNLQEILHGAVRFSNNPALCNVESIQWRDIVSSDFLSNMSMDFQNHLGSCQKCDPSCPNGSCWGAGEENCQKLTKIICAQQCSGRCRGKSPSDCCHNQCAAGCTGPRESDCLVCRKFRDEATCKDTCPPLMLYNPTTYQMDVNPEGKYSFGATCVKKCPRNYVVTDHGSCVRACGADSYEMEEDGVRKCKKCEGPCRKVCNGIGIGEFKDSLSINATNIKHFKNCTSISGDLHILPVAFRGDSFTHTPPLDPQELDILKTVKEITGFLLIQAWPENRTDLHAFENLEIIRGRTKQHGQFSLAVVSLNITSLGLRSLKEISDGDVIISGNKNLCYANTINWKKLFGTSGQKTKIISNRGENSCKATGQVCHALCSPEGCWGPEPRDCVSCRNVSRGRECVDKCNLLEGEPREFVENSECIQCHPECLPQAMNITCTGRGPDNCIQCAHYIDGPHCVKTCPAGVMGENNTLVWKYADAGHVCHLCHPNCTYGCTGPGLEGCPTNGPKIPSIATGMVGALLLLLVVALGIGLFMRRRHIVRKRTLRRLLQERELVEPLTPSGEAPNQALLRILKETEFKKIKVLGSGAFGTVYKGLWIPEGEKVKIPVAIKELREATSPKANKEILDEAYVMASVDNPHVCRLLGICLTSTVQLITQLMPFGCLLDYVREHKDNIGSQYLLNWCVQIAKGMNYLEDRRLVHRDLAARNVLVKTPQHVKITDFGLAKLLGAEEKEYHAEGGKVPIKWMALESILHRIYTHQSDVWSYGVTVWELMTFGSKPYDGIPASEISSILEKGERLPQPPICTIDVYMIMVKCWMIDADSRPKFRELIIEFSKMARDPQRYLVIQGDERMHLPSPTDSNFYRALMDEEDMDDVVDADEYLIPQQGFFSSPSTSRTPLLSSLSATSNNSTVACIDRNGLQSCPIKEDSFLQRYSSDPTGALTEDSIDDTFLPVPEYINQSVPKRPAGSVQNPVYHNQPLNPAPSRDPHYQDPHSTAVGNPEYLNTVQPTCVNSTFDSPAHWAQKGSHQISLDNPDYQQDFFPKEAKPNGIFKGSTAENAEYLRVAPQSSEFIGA
Summary of the method: as §2

- Kinase activity (% control) (Plk3): 99 % control
- Kinase activity (% control) (mTOR): 100 % control
- Kinase activity (% control) (CDK1/cyclinB): 97 % control
- Kinase activity (% control) (CDK9/cyclin T1): 86 % control
- Kinase activity (% control) (PKBα): 98 % control
- Kinase activity (% control) (Mnk2): 90 % control
- CK2 enzyme activity (recombinant human CK2α1; 10 μM FX-9, 10 μM ATP): not changed significantly
- CK2 enzyme activity (recombinant human CK2α1; increasing concentrations, 10 μM ATP): No changes of CK2 enzyme activity
- Kinase activity (% control) (KDR): 83 % control
- Kinase activity (% control) (eEF-2K): 86 % control
- Kinase activity (% control) (EphB4): 83 % control
- Kinase activity (% control) (Rse): 92 % control
- Kinase activity (% control) (PDGFRβ): 99 % control
- Kinase activity (% control) (CDK7/cyclinH/MAT1): 91 % control
- Kinase activity (% control) (EGFR): 101 % control
SMILES: Cc1ccc(-c2cc3ccccc3c(N)n2)cc1 [FX-9, 3-(p-Tolyl)isoquinolin-1-amine]
- IC50 (SEM cells; Homo sapiens, read-out: IC50 based on proliferation): 1460 ± 10 nM
- Proliferation compared to control cells (=100%) (SEM cells; SEM, 0.5 μM): 69.5%
- pERK level (western blot) (pERK): dose dependent increase
- cellular morphology (light microscopy) (CEM cells): Extensive cytoplasmic vacuolization, karyopyknosis, and karyolysis
- cellular morphology (light microscopy) (RS4;11 cells; RS4;11, 1.0 μM): increased amount of vacuoles and karyopyknosis
- cellular morphology (light microscopy) (RS4;11 cells; RS4;11, 2.5 μM): Extensive cytoplasmic vacuolization, karyopyknosis, and karyolysis
- pSTAT3 level (western blot) (pSTAT3): reduced
